Results: ChEMBL document CHEMBL1124849, “Synthesis, antitumor activity, and antiviral activity of 3-substituted 3-deazacytidines and 3-substituted 3-deazauridines” (J Med Chem, 1990)
≈ marks a conversion by molar mass, not a printed value.

Tests used:
[1] = tested on: L1210; experiment: In vitro inhibition of L1210 leukemia cell growth; assay type: functional; settings: Mus musculus, read-out: ID50 (the source's name)
[2] = tested on: Enterovirus; experiment: The minimum inhibitory concentration (MIC) required to inhibit rhinovirus type 34 induced cytopathic effect (CPE) on WISH cells; assay type: functional
Summary of the method: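 WISH cells grown 18–24 h to monolayers. Serial 2-fold drug dilutions applied, then 320 CCID50 of rhinovirus type 34 added; sealed plates incubated 72 h at 33 °C. Cell, virus and toxicity controls included.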

[3] = The minimum cytotoxic concentration (MCC) reducing cell viability on WISH cells; assay type: cell-based; settings: human
Summary of the method: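 Uninfected WISH cell monolayers, grown 18–24 h, were given serial 2-fold drug dilutions (cells + medium + drug) and incubated at 33 °C for 72 h. Cells were examined microscopically.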

[4] = (§1) The antiviral index is defined as MCC/MIC; assay type: functional
[5] = tested on: Mus musculus; experiment: Compound (100 mg/kg) was tested against intraperitoneally implanted P388 leukemia in mice; assay type: functional
Summary of the method: (§2)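 CD2F1 mice, groups of six, inoculated ip with 10⁶ P388 leukemia cells; ip treatment started 24 h after inoculation, once daily for 5 days. Read-out is %T/C = (mean survival time of treated mice in days / mean survival time of controls) × 100, with ≥120 taken as moderate activity.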

[6] = tested on: Mus musculus; experiment: Compound (200 mg/kg) was tested against intraperitoneally implanted P388 leukemia in mice; assay type: functional; summary of the method: as §2
[7] = tested on: Mus musculus; experiment: Compound (400 mg/kg) was tested against intraperitoneally implanted P388 leukemia in mice; assay type: functional; summary of the method: as §2
[8] = tested on: Mus musculus; experiment: Compound (50 mg/kg) was tested against intraperitoneally implanted P388 leukemia in mice; assay type: functional; summary of the method: as §2
[9] = tested on: Mus musculus; experiment: Compound (600 mg/kg) was tested against intraperitoneally implanted P388 leukemia in mice; assay type: functional; summary of the method: as §2
[10] = species: Mus musculus; experiment: Mean weight change (day 5 wt minus day 1 wt) of the treated mice to the mean weight change of the control mice in grams; assay type: functional
Summary of the method: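 CD2F1 mice given 10⁶ P388 cells ip, then ip treatment once daily for 5 days starting at 24 h. Toxicity is the mean weight change (day 5 minus day 1) of treated mice minus that of control mice, in grams.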

[11] = as §1; assay type: ADME; settings: read-out: Antiviral index
Summary of the method: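 Rhinovirus type 34 on WISH cell monolayers grown 18–24 h. Serial 2-fold drug dilutions were added with 320 CCID50 of virus and incubated at 33 °C for 72 h. CPE was scored microscopically on a 0–4 scale. […] AI = MCC/MIC.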

Compound	IC50 [1] [µM]	MIC [2] [µg/mL]	MCC [3] [µg/mL]	Antiviral index [4]	other results
Nc1c(F)cn(C2O[C@H](CO)[C@@H](O)[C@H]2O)c(=O)c1F (some centres not stated)	> 35.9	28.3 (≈ 102 µM)	400	14.1	
O=c1c(Cl)c(O)ccn1C1O[C@H](CO)[C@@H](O)[C@H]1O (some centres not stated)			> 1000		
Nc1ccn(C2O[C@H](CO)[C@@H](O)[C@H]2O)c(=O)c1[N+](=O)[O-] (some centres not stated)			> 1000		
Nc1ccn(C2O[C@H](CO)[C@@H](O)[C@H]2O)c(=O)c1Cl (some centres not stated)	> 36.1	53.7 (≈ 194 µM)	400	7.5	
O=c1cc(O)ccn1[C@@H]1O[C@H](CO)[C@@H](O)[C@H]1O			400		
Nc1ccn([C@@H]2O[C@H](CO)[C@@H](O)[C@H]2O)c(=O)c1	28.6	3.2 (≈ 13.2 µM)	400	125	
Nc1ccn(C2O[C@H](CO)[C@@H](O)[C@H]2O)c(=O)c1Br (some centres not stated)	> 31.1	173 (≈ 540 µM)	800	4.6	
Nc1ccn(C2O[C@H](CO)[C@@H](O)[C@H]2O)c(=O)c1F (some centres not stated)	11.8	1.3 (≈ 5 µM)	400		T/C [5]: 149; T/C [6]: 158; T/C [7]: 177; T/C [8]: 133; T/C [9]: 185; Weight change [10]: -3.4 (not active) [middle of 5 runs]; selectivity ratio [11]: 308
Nc1cc(=O)n(C2O[C@H](CO)[C@@H](O)[C@H]2O)cc1F (some centres not stated)			800		
O=c1c([N+](=O)[O-])c(O)ccn1C1O[C@H](CO)[C@@H](O)[C@H]1O (some centres not stated)			400		
O=c1c(Br)c(O)ccn1C1O[C@H](CO)[C@@H](O)[C@H]1O (some centres not stated)			> 1000		
